This is a sample that favours compounds with a hit; in the whole collection about 1.7% have one here.
SKKanGAS inh – SKKanGAS growth inhibition; inhibition, % at 7.5 µM; S. pyogenes SKKanGAS, kanamycin growth, BacTiter-Glo, 6 h; 300,000 tested, 1.3% active; AID 1662;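 active = mean replicate score, as percent of positive control median, at least 50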;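 also: strain carries kanamycin resistance gene driven by streptokinase promoter and grows in 40 µg/ml kanamycin; loss of luminescence reflects streptokinase promoter inhibition or plain growth inhibition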
PfHsp90 yeast 2 – growth inhibition of yeast expressing Plasmodium Hsp90; S. cerevisiae expressing PfHsp90, BacTiter-Glo ATP, 48 h; yeast lacking PDR1 and PDR3 efflux regulators; inhibition, % at 9.4 µM; 310,000 tested, 0.32% active;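 active = every replicate shows inhibition above about 80%, whatever the replicate mean, limit read from the data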
CSC inhib – blocks cancer stem cells; 300,000 tested, 1.1% active; inhibition, % at 7.5 µM; cancer stem cell-like cells viability, luminescence; in the data active = inhibition above about 75%; tested in HMLE shEcad cells
PglD inh – PglD (C. jejuni) enzyme inhibition | purified PglD enzyme, DTNB colorimetric CoA detection | inhibition, % at 12.5 µM | 360,000 tested, 0.098% active | AID 602405; in the data active = inhibition above about 16%, passing the limit was not always enough
FN deposition inh – fibronectin deposition inhibition. AID 743247. inhibition, % at 12.6 µM. AH1F fibroblasts, Alexa488-fibronectin deposition fluorescence, overnight. 350,000 tested, 0.086% active;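 active = mean inhibition across replicates of 30% or more, regardless of how many single replicates reach that level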
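Material: AH1F fibroblast monolayer depositing Alexa488-labelled fibronectin into matrix | Input: 10000 AH1F cells/well | Medium: DMEM plus 2% serum, read in PBS | Reagent: Alexa488-fibronectin, 24 nM final in well | Compound dosing: One dose per compound, pinned | Schedule: 1 h adhesion, overnight exposure | Measured by: Fluorescence at 485 nm excitation, 525 nm emission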
Rtt109 HAT inh – C. albicans Rtt109 histone acetyltransferase inhibition | Q5AAJ8 | purified Rtt109/Vps75, ThioGlo CoA-SH fluorescence, 4 h | inhibition, % at 34.9 µM | 330,000 tested, 0.16% active;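 active = inhibition of at least 50% in every replicate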
Target sequence (Q5AAJ8 whole entry, looked up): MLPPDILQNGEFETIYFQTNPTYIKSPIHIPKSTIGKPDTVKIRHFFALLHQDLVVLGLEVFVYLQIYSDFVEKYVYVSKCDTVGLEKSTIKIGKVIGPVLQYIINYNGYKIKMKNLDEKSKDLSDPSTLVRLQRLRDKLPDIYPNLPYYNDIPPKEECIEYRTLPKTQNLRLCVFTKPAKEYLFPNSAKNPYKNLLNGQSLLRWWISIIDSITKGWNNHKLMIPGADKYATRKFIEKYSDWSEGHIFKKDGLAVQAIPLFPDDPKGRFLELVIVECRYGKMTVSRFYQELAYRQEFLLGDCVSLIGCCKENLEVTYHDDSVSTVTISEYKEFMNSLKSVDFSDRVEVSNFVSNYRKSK
Hits are given with their value.

Screening CC(C)C[C@@H]1CN=C(N)N1C[C@@H]1CCCN1C[C@H](C)N1C[C@@H](Cc2ccccc2)N(CCc2ccc(Cl)c(Cl)c2)C1=N returned PfHsp90 yeast 2 inactive, CSC inhib inactive, PglD inh inactive and Rtt109 HAT inh 75.
Cc1cc(C)c(OCC(=O)Nc2ccccc2N2CCCCC2)c(C)c1 was read as SKKanGAS inh 80, PfHsp90 yeast 2 inactive, CSC inhib inactive and FN deposition inh inactive.
COC(=O)c1cc(NC(=O)c2cc(-c3ccccc3Cl)oc2C(F)(F)F)ccc1N1CCOCC1 was read as SKKanGAS inh inactive, PfHsp90 yeast 2 inactive, CSC inhib 89, PglD inh inactive, FN deposition inh inactive and Rtt109 HAT inh inactive.
`O=C(CSc1ncnc2nc[nH]c12)c1ccccc1` gave SKKanGAS inh inactive, PfHsp90 yeast 2 inactive, CSC inhib inactive, PglD inh inactive, FN deposition inh inactive and Rtt109 HAT inh inactive.
For O=C(N/N=C/c1ccccc1O)c1ccc2c(c1)OCO2 the results were SKKanGAS inh 105, PfHsp90 yeast 2 inactive, CSC inhib inactive, PglD inh inactive, FN deposition inh inactive and Rtt109 HAT inh inactive.
Screening CC(C)C[C@H]1COCc2cn(nn2)CC[C@H](Cc2cccc(Cl)c2)C(=O)N1 returned FN deposition inh inactive.
C[C@H]1CCCCO[C@@H](CN(C)C)[C@@H](C)CN([C@@H](C)CO)C(=O)c2cc(NS(=O)(=O)c3cn(C)cn3)ccc2O1 was read as PglD inh inactive and FN deposition inh inactive.
`COC(=O)c1c(NS(=O)(=O)Cc2ccccc2)sc2c1CCCC2` gave SKKanGAS inh inactive, PfHsp90 yeast 2 inactive, CSC inhib inactive, PglD inh inactive and Rtt109 HAT inh inactive.
CCN1CCN(Cc2ccc(NC(=O)c3cc(NC(=O)c4cc(-c5ccc(OC)cc5)n[nH]4)cc(OC)c3)cc2C(F)(F)F)CC1 was read as SKKanGAS inh 71.5, PfHsp90 yeast 2 inactive, CSC inhib inconclusive, PglD inh inactive, FN deposition inh inactive and Rtt109 HAT inh inactive.
For CCN1CCN(Cc2ccc(NC(=O)c3cc(NC(=O)c4cncc(-c5cccs5)c4)cc(OC)c3)cc2C(F)(F)F)CC1 the results were SKKanGAS inh inactive, CSC inhib 123.8, PglD inh inactive and FN deposition inh inactive.
Screening CCCNC(=O)Nc1ccc2c(c1)C(=O)N(C)[C@@H]1CC[C@@H](CC(=O)NC3CCC3)O[C@H]1CO2 returned PglD inh inactive and FN deposition inh inactive.
CCCCC1CCC(C(=O)N(CC(C)C)c2c(N)n(Cc3ccccc3)c(=O)[nH]c2=O)CC1 (stereo not drawn) was read as SKKanGAS inh inactive, CSC inhib 91 and FN deposition inh inactive.
`Cc1noc(C)c1NC(=O)N(C)C[C@@H]1Oc2ccc(NC(=O)CCN3CCOCC3)cc2C(=O)N([C@H](C)CO)C[C@@H]1C` gave PglD inh inactive.
For COc1ccc(C2NN=C(c3ccc(C)cc3)S2)cc1 (stereo not drawn) the results were SKKanGAS inh inactive, PfHsp90 yeast 2 inactive, CSC inhib inactive, PglD inh inactive, FN deposition inh inactive and Rtt109 HAT inh inactive.
Screening C[C@@H]1CN([C@H](C)CO)C(=O)Cc2cc(NS(=O)(=O)c3ccccc3)ccc2O[C@@H]1CN(C)C(=O)NC1CCCCC1 returned PglD inh inactive.
CCCNC(=O)Nc1ccc2c(c1)OC[C@H](C)N(C(=O)CC)C[C@H](C)[C@H](OC)CN(C)C2=O was read as PglD inh inactive.
Screening O=C(CC1CC2CCC1C2)Nc1nc(-c2ccccn2)cs1 (stereo not drawn) returned SKKanGAS inh 76.2, PfHsp90 yeast 2 inactive, CSC inhib inactive, FN deposition inh inactive and Rtt109 HAT inh inactive.
Screening CC(Oc1ccc(Cl)cc1Cl)c1nc(-c2ccc(NC(=O)c3ccco3)cc2)no1 (stereo not drawn) returned SKKanGAS inh 54, PfHsp90 yeast 2 inactive, CSC inhib inactive, PglD inh inactive, FN deposition inh inactive and Rtt109 HAT inh inactive.
For CCCOc1ccc(C2C(C(=O)c3cc4ccccc4o3)=C(O)C(=O)N2c2cc(C)on2)cc1OC (stereo not drawn) the results were SKKanGAS inh 98, PfHsp90 yeast 2 inactive, CSC inhib inactive, PglD inh inactive, FN deposition inh inactive and Rtt109 HAT inh inactive.
O=C(NCc1cccnc1)/C(=C\c1ccc(-c2ccc(Cl)c(Cl)c2)o1)S(=O)(=O)c1ccccc1 was read as SKKanGAS inh inactive, PfHsp90 yeast 2 inactive, CSC inhib 113, PglD inh inactive, FN deposition inh 31 and Rtt109 HAT inh inactive.
For CCOC(=O)c1cnc(-n2nc(C)cc2C)nc1Nc1ccc(C)cc1 the results were SKKanGAS inh 95, PfHsp90 yeast 2 inactive, PglD inh inactive, FN deposition inh inactive and Rtt109 HAT inh inactive.
`COc1cnc(-c2ccccn2)nc1Sc1ccc(C)cc1` gave SKKanGAS inh 66.6, PfHsp90 yeast 2 inactive, CSC inhib inactive, FN deposition inh inactive and Rtt109 HAT inh inactive.
`O=C(/C=C/c1ccccc1)NNc1ccc(Cl)cc1` gave SKKanGAS inh inactive, PfHsp90 yeast 2 inactive, CSC inhib 96 and Rtt109 HAT inh inactive.
O=C(COc1ccccc1)Nc1ccccc1N1CCCCC1 was read as SKKanGAS inh inactive, PfHsp90 yeast 2 inactive, CSC inhib inactive, PglD inh inactive and Rtt109 HAT inh inactive.
Screening COc1ccc(C(c2nnnn2C(C)(C)C)N2CCN(c3nc4ccccc4s3)CC2)cc1OC (stereo not drawn) returned SKKanGAS inh inactive, PfHsp90 yeast 2 inactive, PglD inh inactive and Rtt109 HAT inh inactive.
O=C(N/N=C/c1ccc(Cl)cc1Cl)c1cccc(N2CCCC2=O)c1 was read as SKKanGAS inh inactive, PfHsp90 yeast 2 inactive, CSC inhib inactive, PglD inh inactive, FN deposition inh inactive and Rtt109 HAT inh inactive.
For Cc1nn(Cc2cccc(F)c2)c(C)c1NC(=O)c1ccc(COc2ccccc2Cl)cc1 the results were SKKanGAS inh inactive, PfHsp90 yeast 2 inactive, CSC inhib 101, PglD inh inactive, FN deposition inh inactive and Rtt109 HAT inh inactive.
For COc1ccc(CNCC(O)(c2ccccc2)c2ccc(Cl)cc2)cc1 (stereo not drawn) the results were SKKanGAS inh inactive, PfHsp90 yeast 2 inactive, CSC inhib inactive, PglD inh inactive, FN deposition inh inactive and Rtt109 HAT inh inactive.
N=C1SCC(=O)N1c1ncc(Cc2ccccc2Cl)s1 was read as SKKanGAS inh inactive, PfHsp90 yeast 2 inactive, PglD inh inactive, FN deposition inh inactive and Rtt109 HAT inh inactive.
For Cc1cc(=O)n2[nH]cc(-c3ccccc3)c2n1 the results were SKKanGAS inh inactive, PfHsp90 yeast 2 inactive, CSC inhib inactive, PglD inh inactive, FN deposition inh inactive and Rtt109 HAT inh inactive.
For CO[C@H]1CN(C)C(=O)c2ccc(NC(=O)C3CCC3)cc2OC[C@@H](C)N(CC2CCCCC2)C[C@@H]1C the results were PglD inh inactive and FN deposition inh inactive.
Cc1ccc(NC(=O)C2CCN(S(=O)(=O)c3cnc[nH]3)CC2)cc1C was read as SKKanGAS inh inactive, PfHsp90 yeast 2 inactive, CSC inhib inactive, PglD inh inactive and Rtt109 HAT inh inactive.
For C=CCn1c(SC(C)CC)nc(O)cc1=O (stereo not drawn) the results were SKKanGAS inh 52, PfHsp90 yeast 2 inactive, CSC inhib inactive and Rtt109 HAT inh inactive.
